Source: ChEMBL document CHEMBL1142492 (J Med Chem, 2008)

What was measured:
[1] = target: Atypical kinase COQ8A, mitochondrial (Homo sapiens) (UniProt Q8NI60); assay: Inhibition of ADCK3 at 3 uM
[2] = target: Serine/threonine-protein kinase TNNI3K (Homo sapiens) (UniProt Q59H18); assay: Inhibition of TNNI3K at 3 uM
[3] = target: Receptor tyrosine-protein kinase erbB-4 (Homo sapiens) (UniProt Q15303); assay: Inhibition of ERBB4 at 3 uM
In short: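 Single-concentration kinase panel scoring: each value is the percentage of enzyme activity remaining relative to a DMSO-only control. An activity statistically indistinct from DMSO control was scored "no hit".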

[4] = target: Myosin light chain kinase 2, skeletal/cardiac muscle (Homo sapiens) (UniProt Q9H1R3); assay: Inhibition of MYLK2 at 3 uM
[5] = target: Inhibitor of nuclear factor kappa-B kinase subunit epsilon (Homo sapiens) (UniProt Q14164); assay: Inhibition of IKK-epsilon at 3 uM
[6] = target: Sodium-dependent dopamine transporter (Homo sapiens) (UniProt Q01959); assay: Inhibition of human DAT at 3 uM
In short: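 Counter-screen binding/enzyme panel at single 3 μM, n=2; results as percent inhibition. Species per target as listed (rat NMDA, GABAA sites; human receptors, transporters; rabbit ACE).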

[7] = target: Tyrosine-protein kinase receptor TYRO3 (Homo sapiens) (UniProt Q06418); assay: Inhibition of TYRO3 at 3 uM
[8] = target: BMP-2-inducible protein kinase (Homo sapiens) (UniProt Q9NSY1); assay: Inhibition of BIKE at 3 uM
[9] = target: Serine/threonine-protein kinase Nek9 (Homo sapiens) (UniProt Q8TD19); assay: Inhibition of NEK9 at 3 uM
[10] = target: Mitogen-activated protein kinase 14 (Homo sapiens) (UniProt Q16539); assay: Inhibition of p38-alpha at 3 uM
[11] = target: Muscarinic acetylcholine receptor M3 (Homo sapiens) (UniProt P20309); assay: Inhibition of human muscarinic M3 receptor at 3 uM
[12] = target: Tyrosine-protein kinase Srms (Homo sapiens) (UniProt Q9H3Y6); assay: Inhibition of SRMS at 3 uM
[13] = target: Androgen receptor (Rattus norvegicus) (UniProt P15207); assay: Inhibition of rat androgen receptor at 3 uM
[14] = target: Serine/threonine-protein kinase RIO1 (Homo sapiens) (UniProt Q9BRS2); assay: Inhibition of RIOK1 at 3 uM
Homo sapiens = species: Homo sapiens; details: 3 uM
Sus scrofa = species: Sus scrofa; details: 25 uM
[15] = target: Macrophage colony-stimulating factor 1 receptor (Homo sapiens) (UniProt P07333); assay: Inhibition of CSF1R at 3 uM
[16] = target: RAC-beta serine/threonine-protein kinase (Homo sapiens) (UniProt P31751); assay: Inhibition of AKT2 at 3 uM
[17] = target: Serine/threonine-protein kinase PAK 2 (Homo sapiens) (UniProt Q13177); assay: Inhibition of PAK2 at 3 uM
[18] = target: Mitogen-activated protein kinase kinase kinase 5 (Homo sapiens) (UniProt Q99683); assay: Inhibition of MAP3K5 at 3 uM
[19] = target: Serine/threonine-protein kinase MARK2 (Homo sapiens) (UniProt Q7KZI7); assay: Inhibition of MARK2 at 3 uM
[20] = target: Focal adhesion kinase 1 (Homo sapiens) (UniProt Q05397); assay: Inhibition of PTK2 at 3 uM
[21] = target: Citron Rho-interacting kinase (Homo sapiens) (UniProt O14578); assay: Inhibition of CIT at 3 uM
[22] = target: Tyrosine-protein kinase SYK (Homo sapiens) (UniProt P43405); assay: Inhibition of SYK at 3 uM
Rattus norvegicus = species: Rattus norvegicus; details: 3 uM

Sequence of Androgen receptor (Rattus norvegicus) (P15207 whole entry S389L): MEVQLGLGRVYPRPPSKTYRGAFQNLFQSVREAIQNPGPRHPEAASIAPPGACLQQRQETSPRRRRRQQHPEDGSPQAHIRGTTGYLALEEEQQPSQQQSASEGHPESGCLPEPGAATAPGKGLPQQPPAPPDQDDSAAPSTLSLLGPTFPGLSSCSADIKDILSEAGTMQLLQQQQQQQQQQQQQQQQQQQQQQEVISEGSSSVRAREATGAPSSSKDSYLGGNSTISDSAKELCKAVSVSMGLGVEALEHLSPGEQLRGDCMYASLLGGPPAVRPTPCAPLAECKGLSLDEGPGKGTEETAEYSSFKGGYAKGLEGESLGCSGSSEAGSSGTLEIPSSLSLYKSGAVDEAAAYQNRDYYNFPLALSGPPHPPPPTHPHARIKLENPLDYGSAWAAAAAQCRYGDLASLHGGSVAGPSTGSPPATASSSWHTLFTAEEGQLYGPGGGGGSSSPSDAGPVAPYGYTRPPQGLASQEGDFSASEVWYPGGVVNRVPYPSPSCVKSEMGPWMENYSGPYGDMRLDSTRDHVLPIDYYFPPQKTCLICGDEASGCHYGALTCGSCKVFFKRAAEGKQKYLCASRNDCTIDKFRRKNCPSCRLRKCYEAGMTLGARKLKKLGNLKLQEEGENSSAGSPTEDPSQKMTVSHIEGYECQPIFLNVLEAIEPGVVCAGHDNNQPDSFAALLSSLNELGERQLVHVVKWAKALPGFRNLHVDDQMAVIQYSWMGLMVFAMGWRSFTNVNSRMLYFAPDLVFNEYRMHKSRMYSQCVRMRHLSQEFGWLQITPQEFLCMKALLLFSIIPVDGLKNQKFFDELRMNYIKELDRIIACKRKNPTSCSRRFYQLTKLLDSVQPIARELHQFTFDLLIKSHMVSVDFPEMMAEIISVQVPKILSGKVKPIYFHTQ
Sequence of Serine/threonine-protein kinase MARK2 (Homo sapiens) (Q7KZI7 whole entry): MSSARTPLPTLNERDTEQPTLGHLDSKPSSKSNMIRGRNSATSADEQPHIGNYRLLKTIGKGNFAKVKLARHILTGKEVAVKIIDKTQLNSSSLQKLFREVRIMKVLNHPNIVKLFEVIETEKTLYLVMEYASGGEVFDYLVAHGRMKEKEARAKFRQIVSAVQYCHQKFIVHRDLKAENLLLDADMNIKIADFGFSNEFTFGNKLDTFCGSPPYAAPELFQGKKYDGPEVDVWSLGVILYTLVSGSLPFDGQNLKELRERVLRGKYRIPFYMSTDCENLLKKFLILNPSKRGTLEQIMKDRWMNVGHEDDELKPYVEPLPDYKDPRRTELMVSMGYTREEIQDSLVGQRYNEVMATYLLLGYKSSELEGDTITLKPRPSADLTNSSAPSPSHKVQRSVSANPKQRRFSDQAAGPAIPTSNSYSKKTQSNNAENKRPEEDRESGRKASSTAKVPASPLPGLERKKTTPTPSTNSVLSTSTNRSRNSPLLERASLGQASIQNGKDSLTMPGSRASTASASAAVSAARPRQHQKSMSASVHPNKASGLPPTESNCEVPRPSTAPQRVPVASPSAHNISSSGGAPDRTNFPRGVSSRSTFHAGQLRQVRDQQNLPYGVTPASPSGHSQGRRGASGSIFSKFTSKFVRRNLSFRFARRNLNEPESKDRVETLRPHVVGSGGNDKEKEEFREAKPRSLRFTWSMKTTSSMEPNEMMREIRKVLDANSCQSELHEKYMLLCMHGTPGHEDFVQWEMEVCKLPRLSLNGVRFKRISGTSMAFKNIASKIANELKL
Sequence of Sodium-dependent dopamine transporter (Homo sapiens) (Q01959 whole entry): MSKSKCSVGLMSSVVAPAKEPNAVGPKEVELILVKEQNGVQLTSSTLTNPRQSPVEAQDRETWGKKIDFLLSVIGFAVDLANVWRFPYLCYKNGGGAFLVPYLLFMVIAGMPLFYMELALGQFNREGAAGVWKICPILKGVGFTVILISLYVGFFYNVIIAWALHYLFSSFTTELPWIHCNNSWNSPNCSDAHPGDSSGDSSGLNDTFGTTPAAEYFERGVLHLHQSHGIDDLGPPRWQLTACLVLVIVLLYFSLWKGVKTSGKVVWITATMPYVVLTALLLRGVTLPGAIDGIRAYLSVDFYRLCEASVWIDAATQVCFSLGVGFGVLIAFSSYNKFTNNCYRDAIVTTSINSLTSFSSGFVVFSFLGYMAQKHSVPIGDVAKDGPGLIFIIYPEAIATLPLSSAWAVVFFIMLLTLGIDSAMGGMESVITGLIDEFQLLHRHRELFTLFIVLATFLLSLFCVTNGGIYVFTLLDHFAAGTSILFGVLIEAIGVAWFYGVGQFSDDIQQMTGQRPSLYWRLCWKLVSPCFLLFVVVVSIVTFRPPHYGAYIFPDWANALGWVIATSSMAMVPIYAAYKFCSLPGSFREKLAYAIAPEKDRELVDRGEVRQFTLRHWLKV
Sequence of Receptor tyrosine-protein kinase erbB-4 (Homo sapiens) (Q15303 whole entry): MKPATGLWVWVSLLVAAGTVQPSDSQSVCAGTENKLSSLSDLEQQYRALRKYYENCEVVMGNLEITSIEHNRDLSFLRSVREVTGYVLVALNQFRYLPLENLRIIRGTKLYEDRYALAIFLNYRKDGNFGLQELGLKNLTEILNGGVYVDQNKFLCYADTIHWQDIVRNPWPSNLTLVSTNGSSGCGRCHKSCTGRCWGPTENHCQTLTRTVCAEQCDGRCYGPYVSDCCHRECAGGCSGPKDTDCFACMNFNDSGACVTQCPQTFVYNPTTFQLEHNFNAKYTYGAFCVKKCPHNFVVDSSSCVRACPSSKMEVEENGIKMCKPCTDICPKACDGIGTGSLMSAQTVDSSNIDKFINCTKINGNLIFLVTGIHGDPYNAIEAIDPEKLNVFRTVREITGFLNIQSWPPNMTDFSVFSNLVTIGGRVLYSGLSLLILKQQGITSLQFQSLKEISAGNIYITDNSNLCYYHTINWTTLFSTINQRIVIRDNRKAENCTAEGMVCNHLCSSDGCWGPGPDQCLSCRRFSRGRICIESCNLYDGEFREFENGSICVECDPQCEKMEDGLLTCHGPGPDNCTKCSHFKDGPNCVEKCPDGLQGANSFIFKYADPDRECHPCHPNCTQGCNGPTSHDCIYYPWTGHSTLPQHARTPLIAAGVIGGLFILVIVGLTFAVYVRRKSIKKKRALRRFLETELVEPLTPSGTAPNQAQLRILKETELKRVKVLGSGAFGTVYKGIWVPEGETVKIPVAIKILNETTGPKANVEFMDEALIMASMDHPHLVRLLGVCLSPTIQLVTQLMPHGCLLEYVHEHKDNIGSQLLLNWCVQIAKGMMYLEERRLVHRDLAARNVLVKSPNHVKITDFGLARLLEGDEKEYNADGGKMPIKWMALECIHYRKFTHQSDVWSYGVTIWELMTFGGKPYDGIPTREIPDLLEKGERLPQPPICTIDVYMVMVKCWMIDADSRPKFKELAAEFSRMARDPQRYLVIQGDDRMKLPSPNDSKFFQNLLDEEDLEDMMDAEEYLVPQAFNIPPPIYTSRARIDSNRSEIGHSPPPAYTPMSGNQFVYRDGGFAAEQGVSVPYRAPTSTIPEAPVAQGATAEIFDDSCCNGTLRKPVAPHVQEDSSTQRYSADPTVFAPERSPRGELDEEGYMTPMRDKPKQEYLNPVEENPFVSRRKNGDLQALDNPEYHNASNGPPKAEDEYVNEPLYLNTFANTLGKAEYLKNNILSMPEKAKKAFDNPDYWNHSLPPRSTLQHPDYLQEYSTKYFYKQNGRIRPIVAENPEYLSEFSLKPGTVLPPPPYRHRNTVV
Sequence of Serine/threonine-protein kinase RIO1 (Homo sapiens) (Q9BRS2 whole entry): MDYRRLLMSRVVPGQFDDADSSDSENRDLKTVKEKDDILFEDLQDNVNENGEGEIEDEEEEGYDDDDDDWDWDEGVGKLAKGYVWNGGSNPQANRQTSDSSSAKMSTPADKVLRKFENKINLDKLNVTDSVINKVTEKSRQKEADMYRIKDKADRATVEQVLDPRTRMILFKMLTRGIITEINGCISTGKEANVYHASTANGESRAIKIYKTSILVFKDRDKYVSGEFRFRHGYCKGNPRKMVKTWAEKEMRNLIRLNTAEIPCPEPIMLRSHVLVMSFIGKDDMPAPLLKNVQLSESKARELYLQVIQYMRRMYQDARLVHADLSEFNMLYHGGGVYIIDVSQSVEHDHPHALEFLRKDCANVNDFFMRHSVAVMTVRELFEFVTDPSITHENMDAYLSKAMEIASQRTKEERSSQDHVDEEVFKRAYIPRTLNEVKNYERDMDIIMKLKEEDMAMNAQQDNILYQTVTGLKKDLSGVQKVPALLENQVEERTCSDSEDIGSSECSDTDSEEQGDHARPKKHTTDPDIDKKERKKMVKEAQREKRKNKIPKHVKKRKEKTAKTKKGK
Sequence of Tyrosine-protein kinase Srms (Homo sapiens) (Q9H3Y6 whole entry): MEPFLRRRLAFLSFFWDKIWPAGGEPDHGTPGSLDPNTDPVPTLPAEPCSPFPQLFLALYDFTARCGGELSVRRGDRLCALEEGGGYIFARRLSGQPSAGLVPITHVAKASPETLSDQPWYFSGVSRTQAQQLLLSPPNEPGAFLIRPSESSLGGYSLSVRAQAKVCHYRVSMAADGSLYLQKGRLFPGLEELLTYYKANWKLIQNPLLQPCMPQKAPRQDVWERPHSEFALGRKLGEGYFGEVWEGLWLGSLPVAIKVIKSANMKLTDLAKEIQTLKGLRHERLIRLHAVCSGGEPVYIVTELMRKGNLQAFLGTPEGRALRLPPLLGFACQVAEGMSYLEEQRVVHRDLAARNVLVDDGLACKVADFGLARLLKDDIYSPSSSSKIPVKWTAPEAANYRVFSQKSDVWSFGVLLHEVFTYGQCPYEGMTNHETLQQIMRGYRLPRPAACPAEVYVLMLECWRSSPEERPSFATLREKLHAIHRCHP
Sequence of Mitogen-activated protein kinase 14 (Homo sapiens) (Q16539 whole entry): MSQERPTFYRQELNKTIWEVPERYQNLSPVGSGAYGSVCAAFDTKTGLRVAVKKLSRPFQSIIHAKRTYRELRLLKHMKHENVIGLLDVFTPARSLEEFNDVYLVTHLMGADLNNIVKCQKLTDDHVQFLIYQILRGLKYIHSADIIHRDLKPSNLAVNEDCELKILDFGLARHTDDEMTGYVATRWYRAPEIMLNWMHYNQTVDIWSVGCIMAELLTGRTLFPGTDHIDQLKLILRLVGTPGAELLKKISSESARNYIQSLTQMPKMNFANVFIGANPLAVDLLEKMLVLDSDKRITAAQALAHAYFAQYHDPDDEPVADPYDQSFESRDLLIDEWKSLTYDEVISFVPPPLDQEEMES

## CN(C)CCOc1cc(-c2cn[nH]c2)ccc1NC(=O)C1COc2ccccc2O1 (stereo not given) [SR-3677]
[1]
  inhibition: < 10%
[2]
  inhibition: < 10%
[3]
  inhibition: < 10%
[4]
  inhibition: < 10%
[5]
  inhibition: < 10%
[6]
  inhibition: 37%
[7]
  inhibition: < 10%
[8]
  inhibition: < 10%
[9]
  inhibition: < 10%
[10]
  inhibition: < 10%
[11]
  inhibition: 3%
[12]
  inhibition: < 10%
[13]
  inhibition: 10%
[14]
  inhibition: < 10%
Homo sapiens
  inhibition: 12%
Sus scrofa
  inhibition: 90%
[15]
  inhibition: < 10%
[16]
  inhibition: < 10%
[17]
  inhibition: < 10%
[18]
  inhibition: < 10%
[19]
  inhibition: < 10%
[20]
  inhibition: < 10%
[21]
  inhibition: < 10%
[22]
  inhibition: < 10%
Rattus norvegicus
  inhibition: -4%
